This passage reports inhibition and Activity results from ChEMBL document CHEMBL3045942, “Design, synthesis, and anti-tobacco mosaic virus (TMV) activity of phenanthroindolizidines and their analogues” (2012).

Type in all cases: functional
For assay [1], the system named is Tobacco mosaic virus. The assay can be described thus: Antiviral activity against Tobacco mosaic virus (TMV) assessed as inhibition at 500 ug/mL. In outline: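 Half-leaf method on fresh Nicotiana tabacum var. Xanthi nc leaves at the 5–6 growth stage. Leaves were inoculated by juice-leaf rubbing with TMV at 5.88 × 10−2 μg mL−1, then cut in halves along the main vein. Halves were immersed 20 min in compound solution or double-distilled water as control, then kept 25 °C for 72 h. Inhibition % = (mean control lesions − mean treated lesions)/mean control lesions × 100. At least 3 replicates.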

In assay [2] the test system is Tobacco mosaic virus. The experiment in a line: Antiviral activity against Tobacco mosaic virus (TMV) assessed as inhibition at 1 ug/mL.
The test system of assay [3] is Tobacco mosaic virus. The assay can be described thus: In vivo antiviral activity against Tobacco mosaic virus (TMV) inoculated right side of Nicotiana tabacum L. leaves assessed as protection effect at 100 ug/mL preincubated 12 hr before viral challenge measured after 3 to 4 days. The gist of the method:
(§1)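 Protective test on same-age growing Xanthi nc tobacco leaves. Compound solution was smeared on the left half and solvent on the right half as control. After 12 h, leaves were inoculated with TMV applied by brush. Inhibition % = (mean control lesions − mean treated lesions)/mean control lesions × 100. Three replicates.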

Assay [4] deals with Tobacco mosaic virus. The assay can be described thus: In vivo antiviral activity against Tobacco mosaic virus (TMV) inoculated right side of Nicotiana tabacum L. leaves assessed as protection effect at 500 ug/mL preincubated 12 hr before viral challenge measured after 3 to 4 days. The gist of the method: as §1
Assay [5] has as its system Tobacco mosaic virus. The assay can be described thus: In vivo antiviral activity against Tobacco mosaic virus (TMV) pre-inoculated Nicotiana tabacum L. leaves assessed as curative effect at 100 ug/mL measured after 3 to 4 days. In outline:
(§2)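 Curative test on same-age growing Xanthi nc leaves. Whole leaves were first inoculated with TMV (6.0 × 10−3 mg mL−1), then washed with water and dried. Compound solution was smeared on the left half and solvent on the right half as control. Local lesions were counted 3–4 days after inoculation, and inhibition % was derived from mean lesion numbers. Three replicates.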

Assay [6] deals with Tobacco mosaic virus. The assay can be described thus: In vivo antiviral activity against Tobacco mosaic virus (TMV) pre-inoculated Nicotiana tabacum L. leaves assessed as curative effect at 500 ug/mL measured after 3 to 4 days. In outline: as §2
Assay [7] relates to Tobacco mosaic virus. The assay can be described thus: In vivo antiviral activity against Tobacco mosaic virus (TMV) inoculated left side of Nicotiana tabacum L. leaves assessed as inactivation effect at 100 ug/mL co-incubated with virus measured after 3 to 4 days. The gist of the method: (§3)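 Inactivation test in N. tabacum var. Xanthi nc. Virus was mixed with an equal volume of compound solution for 30 min and the mixture inoculated on the left leaf half. The right half received a solvent–virus mixture as control. Local lesions were counted 3–4 days after inoculation. Inhibition % was calculated from mean lesion numbers of control versus treated halves. Three replicates.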

Assay [8] concerns Tobacco mosaic virus. The experiment in a line: In vivo antiviral activity against Tobacco mosaic virus (TMV) inoculated left side of Nicotiana tabacum L. leaves assessed as inactivation effect at 500 ug/mL co-incubated with virus measured after 3 to 4 days. In outline: as §3
Assay [9] deals with Tobacco mosaic virus. The assay can be described thus: Antiviral activity against Tobacco mosaic virus (TMV) inoculated in 5-6 growth stage leaf assessed as inhibition effect at 100 ug/mL at 25 degC after 72 hr by half-leaf method. The gist of the method:
(§4)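 Half-leaf assay on fresh leaves of Nicotiana tabacum var. Xanthi nc at the 5–6 growth stage. Leaves were rub-inoculated with leaf juice (TMV 5.88 × 10−2 μg mL−1) and cut in halves along the main vein. One half was immersed in compound solution and the other in double-distilled water for 20 min, then kept at 25 °C for 72 h. Inhibition % = (mean control lesions − mean treated lesions)/mean control lesions × 100. At least 3 replicates.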

Assay [10] has as its system Tobacco mosaic virus. The assay can be described thus: Antiviral activity against Tobacco mosaic virus (TMV) inoculated in 5-6 growth stage leaf assessed as inhibition effect at 500 ug/mL at 25 degC after 72 hr by half-leaf method. In outline: as §4

Turning to `O=C1NCNC(=O)N1`, the inhibition (usually the change of the read-out against control, counted positive when it falls) at 500 µg/mL in assay [1] is 50%.
In the case of `COc1cc2c3c(c4ccc(O)cc4c2cc1OC)CN1CCC[C@@H]1C3`, the inhibition at 1 µg/mL in assay [2] was determined as 70%.
Consider `COc1ccc2c3c(c4cc(OC)c(OC)cc4c2c1)CN1CCC[C@H]1[C@H]3O`, for which the Activity in assay [3] worked out at 24.5%; in [4] it was 41.3%; in [5] it was 17.2%; in [6], 40%; in [7] it was 0%; in assay [8], 32.4%. The inhibition at 100 µg/mL in assay [9] is 29.6%. Also, in assay [10], the inhibition at 500 µg/mL stood at 45.2%.
With `COc1cc2cc(C(=O)N3CCC[C@H]3C)c3cc(OC)c(OC)cc3c2cc1OC`, the Activity in [3] is listed as 18.9%; in assay [4], 43.3%; in [5], 6.2%; in [6], 30.1%; in assay [7] it was 9.6%; in [8], 31.3%. Besides, the inhibition at 100 µg/mL in [9] is 15.3%. Moreover, in [10], the inhibition at 500 µg/mL is 38.4%.
With `COc1ccc2c3c(c4cc(OC)c(OC)cc4c2c1)CN1CCC[C@@H]1[C@@H]3O`, the Activity worked out at 30.2% in assay [3]; 54.4% in [4]; 27.8% in [5]; 56.2% in [6]; 33.3% in [7]; 51.2% in [8]. Moreover, the inhibition at 100 µg/mL in [9] was 33.1%. Further, the inhibition at 500 µg/mL in assay [10] turned out to be 47.7%.
Take `CC(=O)N1CN(C(C)=O)C(=O)NC1=O`: the inhibition at 500 µg/mL in assay [1] worked out at 50%.
